An excerpt weighted towards active compounds, which were near 3.4% of everything screened.
MEKK2 mut-MEK5 – MEK5 binding signal on mutant MEKK2 PB1, primary screen, biochemical, multiplex bead flow cytometry, Alexa488-MEK5. Alexa488-MEK5 binding to MEKK2 mutant. percent response, % at 10 µM. actives 0.35% (n = 290,000); in the data active = percent response above about 24%, passing the limit was not always enough
VIM-2 inh – VIM-2 metallo-beta-lactamase inhibitors, primary screen, biochemical, epi-absorbance readout, Pseudomonas aeruginosa enzyme | actives 0.89% (n = 290,000) | inhibition, % at 5.6 µM | AID 1527, 2009 | purified VIM-2, nitrocefin hydrolysis, epi-absorbance fluorescence;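 active = inhibition above the mean of all tested compounds plus 3 SD, cutoff set per screening run, cut at about 7.5% in these data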;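 also: red hydrolysis product quenches plate fluorescence so inhibitors raise well fluorescence; 0% = enzyme with DMSO and 100% = DMSO without enzyme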
MEKK3 PB1 HTS – modulators of MEKK3-MEK5 PB1 binding, primary screen, biochemical, wildtype MEKK3, multiplex bead flow cytometry, Alexa488-MEK5 | Mitogen-activated protein kinase kinase kinase 3 (Homo sapiens), Q99759 | bead-based flow cytometry, Alexa488-MEK5 binding to MEKK3; actives lie on both sides; 0 = blocked by unlabeled MEK5, 100 = vehicle | binding response (% of control), % at 10 µM | actives 1.4% (n = 290,000) | AID 1529, 2009;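 active = binding response more than 3 SD above or below the average of its plate-row segment, actives on both sides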;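 also: Alexa488 bead fluorescence after subtracting the streptavidin-only scavenger bead signal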
Target sequence (Q99759 whole entry, looked up): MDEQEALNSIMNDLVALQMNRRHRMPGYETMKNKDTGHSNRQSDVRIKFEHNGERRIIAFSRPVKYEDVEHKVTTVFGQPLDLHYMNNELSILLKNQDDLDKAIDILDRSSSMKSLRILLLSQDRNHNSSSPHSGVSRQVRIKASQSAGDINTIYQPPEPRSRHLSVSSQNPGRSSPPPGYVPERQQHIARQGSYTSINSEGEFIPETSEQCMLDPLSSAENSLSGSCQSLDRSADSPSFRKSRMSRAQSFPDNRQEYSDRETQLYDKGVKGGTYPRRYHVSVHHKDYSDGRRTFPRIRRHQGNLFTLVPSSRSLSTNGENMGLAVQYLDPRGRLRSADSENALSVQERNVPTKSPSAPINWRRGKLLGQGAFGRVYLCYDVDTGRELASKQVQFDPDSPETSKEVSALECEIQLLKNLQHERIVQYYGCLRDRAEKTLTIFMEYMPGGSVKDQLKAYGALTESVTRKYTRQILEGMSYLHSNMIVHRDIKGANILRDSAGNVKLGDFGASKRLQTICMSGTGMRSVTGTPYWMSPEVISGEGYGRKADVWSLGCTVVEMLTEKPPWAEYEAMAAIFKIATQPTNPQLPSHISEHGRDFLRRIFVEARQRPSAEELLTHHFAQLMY
IMP-1 inhibitor – IMP-1 metallo-beta-lactamase inhibitors, primary screen, biochemical, epi-absorbance readout, Pseudomonas aeruginosa enzyme; purified IMP-1, nitrocefin hydrolysis, epi-absorbance fluorescence; actives 0.45% (n = 290,000); inhibition, % at 5.6 µM; metallo-beta-lactamase IMP-1 (Pseudomonas aeruginosa);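 active = inhibition above the mean plus 3 SD of all compounds in the same screening run, cut at about 4.5% in these data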;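 also: 0% = IMP-1 with DMSO and 100% = DMSO wells lacking enzyme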
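System: purified recombinant IMP-1 beta-lactamase. Medium: Zinc- and detergent-supplemented HEPES buffer, pH 7.1. Compound: one 5.6 µM dose […]. Schedule: 15 min preincubation plus 25 min reaction at 25 °C. Technique: Epi-absorbance fluorescence, 480 nm excitation, 530 nm emission.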
MEKK2 WT-MEK5 – modulators of MEK5 binding to wildtype MEKK2, primary screen, biochemical, multiplex bead flow cytometry, Alexa488-MEK5; Alexa488-MEK5 binding to MEKK2 WT; actives lie on both sides; binding response (% of control), % at 10 µM; actives 1.1% (n = 290,000); AID 1531, 2009; in the data active = binding response below about 67% or above about 130%
MEKK2wt confirm – modulators of MEK5 binding to wildtype MEKK2, confirmation, biochemical, single concentration, multiplex bead flow cytometry. shares compounds with MEKK3 PB1 HTS. Alexa488-MEK5 binding to MEKK2 WT; actives lie on both sides. binding response (% of control), % at 10 µM. actives 2.4% (n = 5,900). AID 1892, 2009; in the data active = binding response below about 16% or above about 210%; inactive = in between
MEKK2mut confirm – mutant MEKK2 PB1-MEK5 binding signal retest – biochemical, single concentration, multiplex bead flow cytometry, confirmation; shares compounds with MEKK3 PB1 HTS; Alexa488-MEK5 binding to MEKK2 mutant; percent response, % at 10 µM; actives 2% (n = 5,900); AID 1893, 2009; in the data active = percent response mostly above about 71%, no sharp cut-off; inactive = mostly below about 38%;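 also: higher means compound restores mutant binding toward wildtype level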
MEKK3 confirm – MEKK3 wild-type PB1 binding to MEK5, inhibitors, confirmation, biochemical, bead multiplex flow cytometry, single concentration, wildtype; Alexa488-MEK5 binding to MEKK3; active compounds read low; binding response (% of control), % at 10 µM; shares compounds with MEKK3 PB1 HTS; actives 1.8% (n = 5,900);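 active = binding response below 72% of control, or above a set upper limit, though filed actives all read lower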;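 also: 100% = DMSO only wells and 0% = binding blocked by excess unlabeled MEK5; lower values mean stronger disruption of MEK5 binding to MEKK3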
Active calls of the source: *; nt = no result shown; [ ] = remark or other dose.

SMILES | MEKK2 mut-MEK5 | VIM-2 inh | MEKK3 PB1 HTS | IMP-1 inhibitor | MEKK2 WT-MEK5 | MEKK2wt confirm | MEKK2mut confirm | MEKK3 confirm
C=CCn1c(C)c(/C=C/c2cc[n+](C)cc2)c2ccccc21 | 62* | 9.3* | 113 | 4 | 94 | 116 | -2 | 98
CCCCc1ccc(NC(=O)N[C@@H](CC(C)C)C(=O)O)cc1 | 7 | -2 | 2.0*[inhibitor] | -3 | 112 | 98 | -8 | 97
OC(CN1CCCCC1)Cn1c2ccc(Cl)cc2c2cc(Cl)ccc21 (stereo not drawn) | 48* | 3 | 106 | 4 | 203* | 202 | 63 | 112
CCOC(=O)C1=C(C)C(c2cccc(Oc3ccccc3)c2)NC(=S)N1 (stereo not drawn) | 0 | -4 | 99 | -3 | 97 | nt | nt | nt
Cc1[nH][nH]c(=O)c1C(c1ccc(Br)cc1)c1c(C)[nH][nH]c1=O | 4 | -3 | 101 | -5 | 97 | nt | nt | nt
COc1ccccc1N1CCN(C(=O)c2ccc(CSc3ccccc3)cc2)CC1 | 0 | -2 | 128* | -5 | 107 | 100 | 1 | 104
Cn1c(C(=O)NCCCN2CCc3ccccc3C2)cc2c(=O)n(C)c3ccccc3c21 | 16 | 9.8* | 104 | -3 | 143* | 122 | 12 | 101
CN(C)CCCNC(=O)c1ccccn1 | -2 | -5 | 98 | -2 | 96 | nt | nt | nt
CN1CCN(Cc2ccc(Sc3ccc(Cl)cc3)c([N+](=O)[O-])c2)CC1 | 27 | -4 | 107 | -2 | 157* | 122 | 8 | 102
CN(C)CCCN1c2ccccc2CCc2ccc(Cl)cc21 | 13 | -3 | 77 | -2 | 148* | 131 | 12 | 106
COc1ccc(C2C(C#N)=C(N)N(N(C)C)C3=C2C(=O)CC(C)(C)C3)cc1OC (stereo not drawn) | 0 | -4 | 102 | -4 | 98 | nt | nt | nt
COc1cc(C(=O)N2CCN(Cc3ccc4c(c3)OCO4)CC2)cc(OC)c1OC | 28* | -3 | 99 | -4 | 102 | 98 | -1 | 102
COc1cc(/C=C/C(=O)CC(=O)/C=C/c2ccc(O)c(OC)c2)ccc1O | 40* | -1 | 75 | 18* | 14* | 88 | -6 | 88
CSc1ccc(NC(=O)NCCCN2CCC(Cc3ccccc3)CC2)cc1 | 30* | -2 | 111 | -2 | 162* | 185 | 40 | 112
CS(=O)(=O)Nc1ccc(C2=NN(S(=O)(=O)c3ccccc3)C(c3cccs3)C2)cc1 (stereo not drawn) | nt | -2 | 7.0*[inhibitor] | -3 | nt | 79 | -1 | 73
Cc1ccccc1-n1c(O)c(/C=N/N2CCCCC2c2cccnc2)c(=O)[nH]c1=O (stereo not drawn) | 0 | -3 | 173* | -1 | 105 | 104 | 3 | 101
CN1OC(Cn2cc(C#N)c(=O)n(C)c2=O)CC1c1ccccc1 (stereo not drawn) | -4 | -1 | 104 | -2 | 97 | nt | nt | nt
Nc1n[nH]c(-c2ccc(F)cc2)n1 | -1 | -4 | 97 | -1 | 98 | nt | nt | nt
C=CCN1c2ccccc2[C@]23C[C@@H](C(=O)OC)N=C2NC(C(=O)OC)=C(C(=O)OC)[C@H]13 | 1 | nt | 126 | nt | 150* | 97 | -6 | 98
O=C1C(=O)N(CCN2CCOCC2)C(c2ccccn2)/C1=C(/O)c1ccccc1 (stereo not drawn) | -27 | -3 | 0.0*[inhibitor] | 0 | 0.0*[inhibitor] | 108 | 7 | 108
CCOC(=O)c1c(C)[nH]c(C)c1S(=O)(=O)N(C)CC(=O)NCc1cccc(Br)c1 | -4 | -1 | 104 | 0 | 103 | nt | nt | nt
ON=C1c2cc(OCCN3CCCCC3)ccc2-c2ccc(OCCN3CCCCC3)cc21 | 31* | 6 | 117 | 5.6* | 232* | 180 | 48 | 105
Cc1ccc(NC(=O)[C@H](C)NC(=O)C2CCN(C(=O)[C@@H](N)C(C)C)CC2)cc1 | 5 | 1 | 105 | -4 | 108 | nt | nt | nt
O=C(CSc1nc2c(sc3ccccc32)c(=O)n1Cc1ccco1)NCC1CCCO1 (stereo not drawn) | -21 | 0 | 2.0*[inhibitor] | 2 | 3.0*[inhibitor] | 107 | 8 | 110
FC(F)(F)c1ccc(CN2CCCCCC2)cc1 | -2 | -1 | 96 | -4 | 96 | nt | nt | nt
SMILES | MEKK2 mut-MEK5 | VIM-2 inh | MEKK3 PB1 HTS | IMP-1 inhibitor | MEKK2 WT-MEK5 | MEKK2wt confirm | MEKK2mut confirm | MEKK3 confirm
CCOC(=O)C1CCN(C2=NC(=O)/C(=C/c3ccc(OC)c(OC)c3)S2)CC1 | 4 | -2 | 103 | -3 | 106 | nt | nt | nt
O=C(Nc1ccc(N2CCN(C(=O)c3ccco3)CC2)cc1)c1ccc(Br)cc1 | -1 | -2 | 96 | -2 | 99 | nt | nt | nt
COc1ccccc1CNc1nc(-c2cc(C)n(C)c2C)cs1 | -4 | -2 | 78 | -1 | -7.0*[inhibitor] | 105 | 6 | 96
COc1ccccc1/C=C1/C(=O)ON=C1C | 1 | 3 | 103 | -2 | 104 | nt | nt | nt
COC(=O)C1=C(C(=O)OC)[C@@H]2Nc3ccccc3[C@@]23C[C@@H](C(=O)OC)N(C(=O)c2cc(C)oc2C)C3=N1 | -3 | nt | 101 | nt | 99 | nt | nt | nt
Cc1c(CCC(=O)N[C@@H](CCCNC(N)=O)C(=O)O)c(=O)oc2cc3oc4c(c3cc12)CCCC4 | 4 | 0 | 107 | -1 | 104 | nt | nt | nt
Cc1c(OCC(=O)N2C[C@H]3C[C@@H](C2)c2cccc(=O)n2C3)ccc2c3c(c(=O)oc12)CCCC3 | 0 | 6 | 99 | -3 | 96 | nt | nt | nt
CCCc1nnc(NC(=O)c2cccc(OC)c2)s1 | 1 | 0 | 101 | 1 | 100 | nt | nt | nt
N#Cc1c(Cl)cccc1N1CCCC1 | -2 | 0 | 90 | -1 | 93 | nt | nt | nt
Oc1ccccc1/C=N/NC(=S)NC1CC2CC1C1C=CCC21 (stereo not drawn) | -2 | -2 | 100 | -3 | 89 | nt | nt | nt
CCCN(CC(=O)Nc1cccc(Br)c1)CC(=O)Nc1ccc(F)c(F)c1F | 31 | -2 | 101 | -3 | 154* | 103 | -3 | 101
C=CCn1c(=N)n(CC(=O)OC)c2ccccc21 | 21 | -4 | 107 | -1 | 107 | nt | nt | nt
CN1CCN(C2=Cc3cc(Cl)ccc3Sc3cc(F)ccc32)CC1 | 53* | -1 | 83 | 0 | 202* | 164 | 26 | 103
CCCCNCC(=O)Nc1ccc(NC(=O)CNCCCC)cc1 | 27* | -1 | 113 | -2 | 144* | 124 | 12 | 100
Fc1ccc(-[n+]2nc(Nc3ccccc3)sc2-c2cccc(Cl)c2Cl)cc1 | 23 | -5 | 105 | -3 | 128 | nt | nt | nt
